Results reported in publication PMC10515777 (bioRxiv, 2024).

Tests used:
[1] = ref [9],[10]; cited from earlier work
[2] = ref [8]; cited from earlier work
WT CFTR = WT CFTR (Homo sapiens, UniProt P13569); assay: Inside-out patch clamp recording of macroscopic currents, WT CFTR; assay type: biochemical; settings: for change of CFTR currents: enantiomers perfused at 100 M, inside-out patches, 3 mM ATP
Summary of the method: (§1)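 WT, S308A or Y304A CFTR (mutants made by site-directed mutagenesis), C-terminally GFP-tagged in BacMam vector, transfected into CHO cells, then 2% FBS at 30 °C for 2 days. Excised inside-out patches were phosphorylated with 25 units/ml PKA plus 3 mM ATP and held at −30 mV, 25 °C, pH 7.4 NMDG solutions. Fold stimulation is the current ratio with/without perfused compound. Dose-response currents were normalized to pre-titration ATP current and fitted for EC50. Means ± SE of patches.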

Y304A CFTR = Y304A CFTR (Homo sapiens, UniProt P13569, Y304A); assay: Inside-out patch clamp recording, Y304A CFTR; assay type: biochemical; settings: inside-out patches, 3 mM ATP
Chain of Y304A CFTR (P13569 whole entry Y304A): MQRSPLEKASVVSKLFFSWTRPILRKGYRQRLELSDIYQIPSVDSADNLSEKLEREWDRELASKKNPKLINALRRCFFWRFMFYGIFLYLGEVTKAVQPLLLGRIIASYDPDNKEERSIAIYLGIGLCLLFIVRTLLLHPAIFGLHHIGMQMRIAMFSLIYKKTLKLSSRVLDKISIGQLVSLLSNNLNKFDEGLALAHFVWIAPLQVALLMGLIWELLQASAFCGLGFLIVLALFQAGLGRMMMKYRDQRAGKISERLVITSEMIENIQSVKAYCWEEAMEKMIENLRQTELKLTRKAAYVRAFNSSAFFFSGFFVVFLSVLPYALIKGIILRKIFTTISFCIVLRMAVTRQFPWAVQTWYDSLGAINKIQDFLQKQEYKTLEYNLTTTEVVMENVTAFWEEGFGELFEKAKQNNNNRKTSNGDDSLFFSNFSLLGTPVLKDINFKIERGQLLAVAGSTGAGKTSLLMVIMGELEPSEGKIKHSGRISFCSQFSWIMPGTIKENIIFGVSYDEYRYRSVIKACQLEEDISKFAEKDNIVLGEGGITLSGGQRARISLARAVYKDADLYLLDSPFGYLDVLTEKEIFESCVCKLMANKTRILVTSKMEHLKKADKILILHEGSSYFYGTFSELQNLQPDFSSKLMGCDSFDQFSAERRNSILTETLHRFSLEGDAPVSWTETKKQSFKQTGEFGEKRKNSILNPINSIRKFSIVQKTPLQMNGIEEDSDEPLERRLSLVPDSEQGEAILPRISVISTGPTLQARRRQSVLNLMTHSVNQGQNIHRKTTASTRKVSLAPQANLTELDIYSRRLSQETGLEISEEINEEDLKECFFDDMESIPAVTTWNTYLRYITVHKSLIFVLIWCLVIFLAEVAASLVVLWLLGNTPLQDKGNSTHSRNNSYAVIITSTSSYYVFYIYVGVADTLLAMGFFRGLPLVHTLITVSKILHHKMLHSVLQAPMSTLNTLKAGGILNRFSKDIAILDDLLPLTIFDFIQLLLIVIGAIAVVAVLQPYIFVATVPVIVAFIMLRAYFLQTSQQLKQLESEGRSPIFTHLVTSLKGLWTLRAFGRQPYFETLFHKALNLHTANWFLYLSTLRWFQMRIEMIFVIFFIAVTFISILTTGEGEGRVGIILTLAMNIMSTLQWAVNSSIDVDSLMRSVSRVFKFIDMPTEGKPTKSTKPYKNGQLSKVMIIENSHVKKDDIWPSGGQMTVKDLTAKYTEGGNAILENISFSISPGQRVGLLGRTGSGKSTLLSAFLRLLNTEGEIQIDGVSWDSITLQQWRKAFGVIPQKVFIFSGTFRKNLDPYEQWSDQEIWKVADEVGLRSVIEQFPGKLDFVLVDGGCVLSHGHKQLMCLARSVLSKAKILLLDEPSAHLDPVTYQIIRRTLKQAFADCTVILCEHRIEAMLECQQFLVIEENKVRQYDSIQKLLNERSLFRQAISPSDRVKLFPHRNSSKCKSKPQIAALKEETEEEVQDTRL
Summary of the method: as §1

S308A CFTR = S308A CFTR (Homo sapiens, UniProt P13569, S308A); assay: Inside-out patch clamp recording, S308A CFTR; assay type: biochemical; settings: inside-out patches, 3 mM ATP
Chain of S308A CFTR (P13569 whole entry S308A): as the sequence (P13569 whole entry Y304A) above, with A304Y, S308A counted along it
Summary of the method: as §1

Chain of WT CFTR (P13569 whole entry, the tested form may be a part): as the sequence (P13569 whole entry Y304A) above, with A304Y counted along it

## CC(C)(C)c1cc(C(C)(C)C)c(NC(=O)c2c[nH]c3ccccc3c2=O)cc1O [Ivacaftor, N-(2,4-di-tert-butyl-5-hydroxyphenyl)-4-oxo-1,4-dihydroquinoline-3-carboxamide]
[1]
  bound to plasma proteins: 99%
[2]
  water solubility: < 0.05 µg/mL

## C[C@@H](COc1ccccc1)C(=O)n1nc(N)c2ccc(CO)cc21 [Compound I1408, (S)-1-(3-Amino-6-(hydroxymethyl)-1H-indazol-1-yl)-2-methyl-3-phenoxypropan-1-one]
WT CFTR
  EC50: 93 ± 42 nM

## C[C@@H](COc1ccc(F)cc1)C(=O)n1nc(N)c2ccc(F)cc21 [(S)-SX263, (S)-1-(3-Amino-6-fluoro-1H-indazol-1-yl)-3-(4-fluorophenoxy)-2-methylpropan-1-one]
WT CFTR
  EC50: 136 ± 60 nM

## C[C@H](COc1ccccc1)C(=O)n1ncc2ccc(C(N)=O)cc21 [Compound I1412, (R)-1-(2-Methyl-3-phenoxypropanoyl)-1H-indazole-6-carboxamide]
Y304A CFTR
  effect of alanine substitution Y304A on compound activity: eliminated the activity
WT CFTR
  IC50: 21000 nM
S308A CFTR
  effect of alanine substitution S308A on compound activity: eliminated the activity

## C[C@H](COc1ccccc1)C(=O)n1nc(N)c2ccc(F)cc21 [(R)-’853, (R)-1-(3-Amino-6-fluoro-1H-indazol-1-yl)-2-methyl-3-phenoxypropan-1-one]
WT CFTR
  change of CFTR currents: 0.89 fold

## C[C@H](COc1ccccc1)C(=O)n1nc(N)c2ccc(C(N)=O)cc21 [Compound I1422, (R)-3-Amino-1-(2-methyl-3-phenoxypropanoyl)-1H-indazole-6-carboxamide]
WT CFTR
  IC50: 41000 nM

## C[C@@H](COc1ccccc1)C(=O)n1nc(N)c2ccc(F)cc21 [(S)-’853, (S)-1-(3-Amino-6-fluoro-1H-indazol-1-yl)-2-methyl-3-phenoxypropan-1-one]
Y304A CFTR
  effect of alanine substitution Y304A on compound activity: abolished the potentiating effect
WT CFTR
  EC50: 2100 ± 900 nM
  change of CFTR currents: 1.5 fold
S308A CFTR
  effect of alanine substitution S308A on compound activity: abolished the potentiating effect
